Laboratory results reported in article PMC5984530 (Proceedings of the National Academy of Sciences of the …, 2018).
Residue numbers refer to the chain shown, from its start. Blank lines part the entries; values can stand above or below the compound they belong to.

Assays:
HlCHIL1 protein = molecular target: T1, HlCHIL1 protein (Humulus lupulus, UniProt A0A2U7XUH7); assay: Differential scanning fluorimetry; format: binding; conditions: for binding to CHIL1 protein (in words): wild-type HlCHIL1, differential scanning fluorimetry; for ΔTmmax: wild-type HlCHIL1, thermal shift dose-response
T1 sequence (A0A2U7XUH7 1-214): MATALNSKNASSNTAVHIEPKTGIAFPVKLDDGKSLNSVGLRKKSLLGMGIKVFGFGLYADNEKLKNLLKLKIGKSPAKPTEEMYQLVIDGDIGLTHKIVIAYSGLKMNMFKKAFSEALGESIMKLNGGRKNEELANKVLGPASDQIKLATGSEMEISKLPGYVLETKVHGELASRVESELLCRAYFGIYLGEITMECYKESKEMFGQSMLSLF
Summary of the method: (§1)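 Purified HlCHIL protein (wild-type or point mutant), 5 μM, was mixed with Protein Thermal Shift buffer and dye. Test ligand was serially diluted from 250 μM to 0.12 μM (12 points). Melting was followed on a real-time PCR instrument. Kd and ΔTmmax were fitted from the dose–response of thermal shift against ligand concentration.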

CHIL2 = molecular target: T2, CHIL2 (Humulus lupulus, UniProt A0A2U7XUE3); assay: Protein-metabolite interaction assay; format: binding; conditions: same incubation conditions, 8 h at 4 °C
T2 sequence (A0A2U7XUE3 1-209): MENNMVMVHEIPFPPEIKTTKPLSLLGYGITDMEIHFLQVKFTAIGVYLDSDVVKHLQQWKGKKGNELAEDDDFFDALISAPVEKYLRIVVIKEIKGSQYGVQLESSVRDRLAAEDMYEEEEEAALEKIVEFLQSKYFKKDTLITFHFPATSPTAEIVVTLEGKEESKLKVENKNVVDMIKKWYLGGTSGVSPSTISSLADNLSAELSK

CHIL1^A143F = molecular target: T3, CHIL1^A143F (Humulus lupulus, UniProt A0A2U7XUH7, A143F); assay: Differential scanning fluorimetry binding assay with CHIL1 A143F mutant; conditions: thermal shift dose-response
T3 sequence (A0A2U7XUH7 1-214 A143F): T1 sequence (A0A2U7XUH7 1-214) with A143F
Summary of the method: as §1

CHIL1^V139F = molecular target: T4, CHIL1^V139F (Humulus lupulus, UniProt A0A2U7XUH7, V139F); assay: Differential scanning fluorimetry binding assay with CHIL1 V139F mutant
T4 sequence (A0A2U7XUH7 1-214 V139F): T1 sequence (A0A2U7XUH7 1-214) with V139F
Summary of the method: as §1

CHIL1^V139F/A143F = molecular target: T5, CHIL1^V139F/A143F (Humulus lupulus, UniProt A0A2U7XUH7, A143F/V139F); format: binding; conditions: thermal shift dose-response
T5 sequence (A0A2U7XUH7 1-214 V139F/A143F): T1 sequence (A0A2U7XUH7 1-214) with V139F, A143F

His-tagged CHIL1 = molecular target: T6, His-tagged CHIL1 (Humulus lupulus, UniProt A0A2U7XUH7); assay: Protein-metabolite interaction assay; format: binding
T6 sequence (A0A2U7XUH7 1-214): T1 sequence (A0A2U7XUH7 1-214)
Summary of the method: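 His-tagged CHIL1 was expressed in E. coli BL21 and purified by Ni-NTA. Protein (30 μg) was incubated for 8 h at 4 °C with yeast extract (about 200 μM N/NC, 5 μM DMX) in 50 mM Tris·HCl pH 7.5 with 20% methanol. Protein was captured on MagneHis Ni beads. Bead-bound and supernatant compounds were extracted with ethyl acetate and measured by LC-QQQ-MS/MS (MRM 341.0→165.0). Beads alone were the control; n = 3.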

CHS_H1 = molecular target: T7, CHS_H1 (Humulus lupulus, UniProt Q9FEY5); assay: In vitro chalcone synthase assay, kinetic parameters, CHS_H1 alone; format: biochemical; conditions: 2 μg CHS_H1; other substrate fixed: 150 μM malonyl-CoA or 40 μM p-coumaroyl-CoA
T7 sequence (Q9FEY5 1-389): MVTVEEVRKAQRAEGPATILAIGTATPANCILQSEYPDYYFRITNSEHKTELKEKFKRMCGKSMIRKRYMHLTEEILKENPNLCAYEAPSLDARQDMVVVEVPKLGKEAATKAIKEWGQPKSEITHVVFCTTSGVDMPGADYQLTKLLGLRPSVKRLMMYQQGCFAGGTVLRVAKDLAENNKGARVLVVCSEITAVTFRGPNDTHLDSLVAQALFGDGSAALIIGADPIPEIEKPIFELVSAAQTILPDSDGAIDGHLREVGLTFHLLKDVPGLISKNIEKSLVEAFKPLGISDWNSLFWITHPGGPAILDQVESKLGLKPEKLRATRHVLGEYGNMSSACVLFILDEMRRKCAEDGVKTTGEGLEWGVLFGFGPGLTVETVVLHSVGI
Summary of the method: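 Purified recombinant CHS_H1 (2 μg) was run in standard reactions: 50 mM Tris·HCl pH 7, 0.1 mg/mL BSA, 30 °C, 60 min. One substrate was fixed (40 μM p-coumaroyl-CoA or 150 μM malonyl-CoA) while the other was varied. Products were extracted and quantified. Apparent Km came from Hanes plots; n = 3, means ± SD.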

Compound: CC(C)=CCc1c(O)cc2c(c1O)C(=O)C[C@@H](c1ccc(O)cc1)O2 [6PN, 6-prenylnaringenin]
binding to CHIL1 protein (in words) (HlCHIL1 protein): no such binding could be detected

binding to CHIL1 protein (in words) (HlCHIL1 protein): no such binding could be detected
Compound: CC(C)=CCc1c(O)cc(O)c2c1O[C@H](c1ccc(O)cc1)CC2=O [8PN, 8-prenylnaringenin]
CHIL2-associated compound (in words) (CHIL2): no CHIL2-associated DMX or 8PN were detected

Compound: CC(C)=CCc1c(O)cc(O)c(C(=O)/C=C/c2ccc(O)cc2)c1O [DMX, demethylxanthohumol]
ΔTmmax (CHIL1^A143F): 10.87 °C
CHIL2-associated compound (in words) (CHIL2): no CHIL2-associated DMX or 8PN were detected
Kd (CHIL1^V139F): 10 µM
ΔTmmax (CHIL1^V139F; CHIL1^V139F, thermal shift dose-response): 10.15 °C
Kd (HlCHIL1 protein): 25.1 µM
ΔTmmax (HlCHIL1 protein): 10.23 °C
ΔTmmax (CHIL1^V139F/A143F): 5.26 °C
enrichment of DMX levels by CHIL1 protein (bound vs solution) (His-tagged CHIL1; incubation 8 h at 4 °C with yeast extract (DMX/6PN/8PN)): 14.2 fold
ratio of (DMX)/(total DMX) in CHIL1-bound chemical mixture (His-tagged CHIL1; incubation 8 h at 4 °C, n = 3): 19.7%
ratio of (DMX)/(total DMX) in solution (His-tagged CHIL1; supernatant, incubation 8 h at 4 °C): 1.39%

Kcat (CHS_H1): 0.24 ± 0.03 s^−1 × 10^−3
Km (CHS_H1): 10.1 ± 2.99 µM
Compound: CC(C)(COP(=O)(O)OP(=O)(O)OC[C@H]1O[C@@H](n2cnc3c(N)ncnc32)[C@H](O)[C@@H]1OP(=O)(O)O)[C@@H](O)C(=O)NCCC(=O)NCCSC(=O)CC(=O)O [Malonyl-CoA]

binding to CHIL1 protein (in words) (HlCHIL1 protein): no such binding could be detected
Compound: O=C1C[C@@H](c2ccc(O)cc2)Oc2cc(O)cc(O)c21 [N, naringenin]

binding to CHIL1 protein (in words) (HlCHIL1 protein): no such binding could be detected
Compound: COc1cc(O)c(CC=C(C)C)c(O)c1C(=O)/C=C/c1ccc(O)cc1 [XN, 3′-prenyl-6′-O-methylchalconaringenin]

ΔTmmax (HlCHIL1 protein): 5.0 °C
Compound: CCCCCCCCCCCC(=O)O [lauric acid]

Kd (HlCHIL1 protein): 3.45 µM
ΔTmmax (HlCHIL1 protein): 3.55 °C
Compound: CCCCCCCCCCCCCC(=O)O [myristic acid]

Kcat (CHS_H1): 0.21 ± 0.02 s^−1 × 10^−3
Km (CHS_H1): 4.82 ± 0.99 µM
Compound: CC(C)(COP(=O)(O)OP(=O)(O)OC[C@H]1O[C@@H](n2cnc3c(N)ncnc32)[C@H](O)[C@@H]1OP(=O)(O)O)[C@@H](O)C(=O)NCCC(=O)NCCSC(=O)/C=C/c1ccc(O)cc1 [p-Coumaroyl-CoA]
